Measured values taken from article PMC3569657 (EMBO Molecular Medicine, 2012).
Values joined by “and” are separate entries in the source; they are usually repeats but may differ in a detail not shown here. Equal entries are not always repeated. Where two headings read alike, the source gives them in different places. Peptide text beside a SMILES is read from it. * marks the point of attachment. Cbz = O=C(OCc1ccccc1)*; CH2F = FC*

Legend:
I2PP2A/SET = I2PP2A/SET (Homo sapiens, UniProt Q01105); assay type: binding; settings: unlabeled competitor 10 µM; purified I2PP2A/SET
Sequence of I2PP2A/SET (Q01105 1-277 isoform Q01105-2): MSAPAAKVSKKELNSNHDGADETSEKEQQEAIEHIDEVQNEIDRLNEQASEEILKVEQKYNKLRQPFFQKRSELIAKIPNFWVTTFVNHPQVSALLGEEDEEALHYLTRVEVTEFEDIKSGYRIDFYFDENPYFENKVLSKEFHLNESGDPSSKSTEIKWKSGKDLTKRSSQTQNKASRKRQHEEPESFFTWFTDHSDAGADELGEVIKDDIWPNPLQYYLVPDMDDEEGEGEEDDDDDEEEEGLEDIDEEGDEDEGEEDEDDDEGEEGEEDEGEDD
Summary of the method: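 Recombinant human I2PP2A/SET (His-tag vector), 1–2 µg, incubated with biotin alone or biotin-labelled test compound (1, 5 or 10 µM). Competition runs added unlabelled ceramide or the parent or phosphorylated compound, 10 µM each. Bound protein was captured by streptavidin/avidin column pull-down, and eluates were run on SDS–PAGE and immunoblotted with anti-I2PP2A/SET.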

[1] = biological target: purified recombinant human I2PP2A/SET (Homo sapiens, UniProt Q01105); assay: SPR binding of purified human I2PP2A/SET to lipid vesicles
Sequence of purified recombinant human I2PP2A/SET (Q01105 1-277 isoform Q01105-2): as above
Summary of the method: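 SPR at 25°C. Sensor chip coated with vesicles of POPC:POPE:x (75:20:5, x = C18-ceramide or test compound) to about 6200 RU, against a POPC:POPE (80:20) control surface, and stabilised with 50 mM NaOH. Protein (I2PP2A/SET, or p47phox-PX control protein) in 20 mM HEPES pH 7.4, 0.16 M KCl was flowed at 5 µl/min. Triplicate sensorgrams per lipid were fitted individually for ka and kd, giving Kd = kd/ka.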

WT-I2PP2A/SET-GFP = WT-I2PP2A/SET-GFP (Homo sapiens, UniProt Q01105); assay: anti-GFP pull-down from A549 cells, protein-bound endogenous lipids by LC/MS/MS; assay type: binding; settings: for binding of WT-I2PP2A/SET to ceramide, fold: compared to the K209D-I2PP2A/SET (so in the source)
Sequence of WT-I2PP2A/SET-GFP (Q01105 1-277 isoform Q01105-2): as above

Y122C-I2PP2A/SET-GFP = Y122C-I2PP2A/SET-GFP (Homo sapiens, UniProt Q01105, Y135C); assay: as above; assay type: binding; settings: compared to vector-transfected controls
Sequence of Y122C-I2PP2A/SET-GFP (Q01105 1-277 isoform Q01105-2 Y122C): as the sequence (Q01105 1-277 isoform Q01105-2) above, with Y122C counted along it

[2] = test system: MEFs obtained from caspase3/7−/− DKO, Bax/Bak−/− DKO or ATG5−/− KO mice; assay: MTT growth assay in knockout MEFs; assay type: cell-based, mouse; settings: various concentrations
[3] = FTY720 and P-FTY720 in serum and tumours of LLC-allograft mice by LC/MS/MS; assay type: in vivo, mouse; settings: oral FTY720 10 mg/kg
Summary of the method: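 Lewis lung adenocarcinoma allografts were grown in flanks of WT and SK-2−/− mice. Animals received oral test compound at 10 mg/kg. Parent compound and its phosphorylated form were quantified by LC/MS/MS in the tumours.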

SK2−/− MEFs = assay: MTT growth assay; assay type: cell-based; settings: Mus musculus
c-Myc-V5 = assay: Ectopically expressed c-Myc-V5 in MEFs by Western blotting; assay type: cell-based, mouse
Summary of the method: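 V5-tagged c-Myc was ectopically expressed in WT, SK-1−/− and SK-2−/− mouse embryonic fibroblasts. Cells were exposed to test compound, and c-Myc was detected by Western blotting with actin as loading control. Relative c-Myc levels were derived from band quantification.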

WT MEFs = assay: MTT growth assay; assay type: cell-based; settings: Mus musculus
SK1−/− MEFs = assay: MTT growth assay; assay type: cell-based; settings: Mus musculus
[4] = test system: Lewis lung adenocarcinoma cell (LLC)-derived allografts; assay: Lewis lung adenocarcinoma allograft growth in WT and SK-2−/− mice; assay type: in vivo, mouse; settings: 10 mg/kg/day oral, vs controls
Summary of the method: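 Lewis lung adenocarcinoma cells were implanted in flanks of WT (C57BL/6 background) and SK-2−/− mice. Animals were treated with oral test compound at 10 mg/kg or served as controls. Results are given as % change in tumour volume for each genotype against its controls at Day 13.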

[5] = test system: A549-xenograft-derived tumours; assay: A549-xenograft-derived tumour growth in SCID mice; assay type: in vivo, Balb/c SCID mice
Summary of the method: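 A549 cells, or A549 lines with control shRNA, I2PP2A/SET shRNA or shRNA plus WT-I2PP2A/SET re-expression, grown as flank xenografts in Balb/c SCID mice. Test compound was given by oral gavage at 3 mg/kg/day against vehicle-treated controls: 15 days (n = 12) for parental xenografts, 18 days for the shRNA lines. Tumour volume change was computed relative to untreated sh-control mice at Day 18. Tumours were also examined by electron microscopy for mitochondrial damage and cytoplasmic swelling.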

A549 cells [6] = assay: Annexin V/7-AAD flow cytometry; assay type: cell-based, human; settings: compared to controls
c-Myc = c-Myc expression in A549 cells by Western blotting; assay type: cell-based, human; settings: compared to controls
Summary of the method: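 A549 cells were treated with test compound or its phosphorylated form alongside controls. c-Myc was detected by Western blotting with actin as loading control, and relative c-Myc levels were derived from band quantification.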

serum LDH = assay: Total LDH released in serum of xenograft-bearing mice; assay type: in vivo, SCID mice; settings: mice bearing A549/sh-control xenografts, 3 mg/kg/day oral
Summary of the method: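 Balb/c SCID mice bearing A549/sh-control, sh-I2PP2A/SET or reconstituted WT-I2PP2A/SET xenografts were dosed by daily oral gavage at 3 mg/kg for 18 days, with untreated mice as controls. Total serum LDH was measured by an external analytical lab.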

PP2A = PP2A activity assay on A549 cell extracts; assay type: cell-based, human; settings: 10 µM FTY720, compared to vehicle-treated controls
Summary of the method: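 PP2A phosphatase activity was measured in extracts of A549, A549/shI2PP2A and A549/shI2PP2A re-expressing WT-I2PP2A/SET (about 60% reconstitution). Cells were grown with or without 10 µM test compound. In a related set, PP2A siRNA knockdown in A549 cells was compared with scrambled-siRNA controls.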

A549 cells [7] = assay: Cell death by LDH release; assay type: cell-based, human; settings: for effect of pre-treatment on FTY720-mediated cell death / growth suppression: A549 cells, FTY720 20 µM, OA 10 nM
Summary of the method: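 A549 cells were exposed to 20 µM test compound or vehicle for 24 h, and cell death was read as LDH released into the medium. Variants included pre-treatment with okadaic acid (10 nM), Z-VAD or necrostatin, and PP2A siRNA knockdown against scrambled siRNA (knockdown checked by Western blot). Another variant used HA-tagged PP2A overexpression, confirmed by Western blot, compared with controls.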

[8] = test system: H157 (K-Ras mutant) human lung cancer cells; assay: Cell death by LDH release; assay type: cell-based; settings: FTY720 20 µM; for effect on FTY720-mediated cell death: LDH release
Summary of the method: (§1)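 Cell death was assessed in human lung cancer lines H157 (K-Ras mutant) and H827 (EGFR mutant) after exposure to test compound. Conditions compared with controls: RIPK1 inhibition by necrostatin, PP2A inhibition by okadaic acid, and siRNA knockdown of RIPK1 or PP2Ac.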

[9] = test system: P-PP2A (Y307), c-Myc, hTERT mRNA; assay: PP2A signalling markers in A549-xenograft tumours; assay type: in vivo, SCID mice; settings: 3 mg/kg/day oral
RIPK1−/− MEFs = assay: Cell death in RIPK1−/− versus RIPK1+/+ MEFs; assay type: cell-based, mouse; settings: FTY720 15 µM, RIPK1−/− compared to RIPK1+/+ MEFs
[10] = FTY720 and P-FTY720 in tumour and serum of A549-xenograft mice by LC/MS/MS; assay type: in vivo, SCID mice; settings: mice treated with oral FTY720 3 mg/kg/day
[11] = test system: H827 (EGFR mutant) human lung cancer cells; assay: Cell death by LDH release; assay type: cell-based; settings: FTY720 20 µM
Summary of the method: as §1

ATG5−/− MEFs = assay: Caspase 3 activity assay, taxol-induced apoptosis; assay type: cell-based, mouse; settings: 80 nM and 24 h, compared to WT MEFs

CCCCCCCCCCCCC/C=C/[C@@H](O)[C@H](CO)NC(=O)CCCCCCCCCCCCCCCCC [C18-ceramide]
competition with B-FTY720-I2PP2A/SET binding (I2PP2A/SET): competed significantly
Kd ([1]; read-out: Protein Kd, liposomes POPC:POPE:x (75:20:5), control POPC:POPE (80:20), 1 µM I2PP2A, 20 mM HEPES pH 7.4, 160 mM KCl): ~11 nM and 11 nM

CCCCCCCCCCCCC/C=C/[C@@H](O)[C@H](CO)NC(=O)CCCCCCCCCCCCCCCCCCC [C20]
binding of WT-I2PP2A/SET to ceramide, fold (WT-I2PP2A/SET-GFP): 1.9 fold

CCCCCCCCCCCCC/C=C/[C@@H](O)[C@H](CO)NC(=O)CCCCCCCCCCCCCCCCCCCCC [C22]
binding of WT-I2PP2A/SET to ceramide, fold (WT-I2PP2A/SET-GFP): 2.6 fold

CCCCCCCCCCCCC/C=C/[C@@H](O)[C@H](CO)NC(=O)CCCCCCCCCCCCCCCCCCCCCCC [C24]
binding of WT-I2PP2A/SET to ceramide, fold (WT-I2PP2A/SET-GFP): 2.1 fold

CCCCCCCCCCCCC/C=C/[C@@H](O)[C@H](CO)NC(=O)CCCCCCCCCCCCCCCCCCCCCCCCC [C26]
increased binding of Y122C-I2PP2A/SET to ceramide, fold (Y122C-I2PP2A/SET-GFP): ~2.4 fold
binding of WT-I2PP2A/SET to ceramide, fold (WT-I2PP2A/SET-GFP): 2.5 fold

CCCCCCCCc1ccc(CCC(N)(CO)CO)cc1 [FTY720, 2-amino-2-[2-(4-octylphenyl)ethyl]propane-1,3-diol]
effect of genetic loss of caspases3/7, Bax/Bak or ATG5 on FTY720-induced cell death [2]: no protective effect
accumulation in tumours grown in WT and SK-2−/− mice [3]: comparable
IC50 (SK2−/− MEFs): ~10000 nM
reduced c-Myc expression (c-Myc-V5; SK-1−/− MEFs): 70%
reduced c-Myc expression (c-Myc-V5; SK-2−/− MEFs): 55%
reduced c-Myc expression (c-Myc-V5; WT MEFs): 80%
IC50 (WT MEFs): ~10000 nM
competition with B-FTY720-I2PP2A/SET binding (I2PP2A/SET): competed significantly
IC50 (SK1−/− MEFs): ~10000 nM
inhibition of tumour growth ([4]; SK-2−/− mice): ~47%
inhibition of tumour growth ([4]; WT mice): ~60%
tumour suppression in A549/sh-I2PP2A/SET xenografts expressing WT-I2PP2A/SET ([5]; 3 mg/kg/day oral): restored tumour suppressor effects
tumour suppression in response to I2PP2A/SET knockdown (A549/sh-I2PP2A/SET xenografts) ([5]; 3 mg/kg/day oral): no additional effects
growth of A549-xenograft-derived tumours ([5]; 3 mg/kg/day oral for 15 days, n = 12, p < 0.05 vs controls): inhibited the growth
inhibition of growth of A549/control-derived xenografts ([5]; 3 mg/kg/day oral, 18 days, vs vehicle-treated controls): ~80%
tumours with damaged/swollen mitochondria (TEM) ([5]; oral FTY720, n = 20): ~40%
Annexin V/7-AAD positive cell populations (A549 cells [6]): increased
c-Myc levels (c-Myc): decreased c-Myc levels
serum LDH (serum LDH): increased serum LDH
PP2A activity (PP2A): enhanced PP2A activity
Kd ([1]; Protein Kd, liposomes POPC:POPE:x (75:20:5), control POPC:POPE (80:20), 1 µM I2PP2A, 20 mM HEPES pH 7.4, 160 mM KCl): ~11 nM and 11 nM
cell death (A549 cells [7]; 20 µM, 24 h, LDH release): significantly induced cell death
increase of FTY720-mediated cell death on overexpression of PP2A-HA (A549 cells [7]; compared to controls): ~40%
PP2A-dependent necroptosis [8]: detected
c-Myc and hTERT mRNA in tumours ([9]; IHC or Western blotting, Q-PCR): decreased
inactive P-PP2A (Y307) in tumours ([9]; IHC, without affecting total PP2A): decreased
cell death on genetic loss of RIPK1 (RIPK1−/− MEFs): almost completely abrogated cell death
accumulation in A549-xenograft-derived tumours [10]: 0.2 pmol/nmol Pi
accumulation in serum [10]: ~100 pmol/mL
PP2A-dependent necroptosis [11]: detected

CCCCCCCCc1ccc(CC[C@](N)(CO)COP(=O)(O)O)cc1 [P-FTY720]
accumulation in serum on loss of SK-2 ([3]; SK-2−/− mice): almost completely abrogated
Protein Kd ([1]; liposomes POPC:POPE:x (75:20:5), control POPC:POPE (80:20), 1 µM I2PP2A, 20 mM HEPES pH 7.4, 160 mM KCl): below the detection limit
accumulation in A549-xenograft-derived tumours [10]: 0.05 pmol/nmol Pi
accumulation in serum [10]: ~400 pmol/mL

CC(NC(=O)C(NC(=O)OCc1ccccc1)C(C)C)C(=O)NC(CC(=O)O)C(=O)CF (stereo not drawn) [Z-VAD] (Cbz-Val-Ala-Asp-CH2F; configuration not given here)
effect of pre-treatment on FTY720-mediated cell death / growth suppression (A549 cells [7]; LDH release): had no effect

CN1C(=O)C(Cc2c[nH]c3ccccc23)NC1=S (centres unmarked) [necrostatin]
effect of pre-treatment on FTY720-mediated cell death / growth suppression (A549 cells [7]; LDH release): significantly prevented
effect on FTY720-mediated cell death [8]: prevented FTY720-mediated cell death

C=C1[C@@H](O)[C@@H]2O[C@]3(CC[C@H](/C=C/[C@@H](C)[C@@H]4CC(C)=C[C@@]5(O[C@H](C[C@@](C)(O)C(=O)O)CC[C@H]5O)O4)O3)CC[C@H]2O[C@@H]1[C@@H](O)C[C@H](C)[C@H]1O[C@@]2(CCCCO2)CC[C@H]1C [okadaic acid]
effect on FTY720-mediated cell death [8]: prevented FTY720-mediated cell death

CCCCCCCCCCCCC/C=C/[C@@H](O)[C@@H](N)CO [sphingosine]
binding of endogenous sphingosine (WT-I2PP2A/SET-GFP; LC/MS/MS after pull-down): bind

CC(=O)O[C@H]1C(=O)[C@@]2(C)[C@H]([C@H](OC(=O)c3ccccc3)[C@]3(O)C[C@H](OC(=O)[C@H](O)[C@@H](NC(=O)c4ccccc4)c4ccccc4)C(C)=C1C3(C)C)[C@]1(OC(C)=O)CO[C@@H]1C[C@@H]2O [taxol]
caspase 3 activity (apoptosis) (ATG5−/− MEFs): increased caspase 3 activity
